Series [1] concerns the target T1, Nociceptin receptor (Homo sapiens, UniProt P41146). As to the kind of experiment: Displacement of [3H]N/OFQ from human recombinant ORL1 receptor expressed in HEK293 cells after 45 mins by scintillation proximity assay. The series is classed as cell-based. The essentials: (§1)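 Compound at 10^-11–10^-5 M (six 10-fold steps), duplicates; nonspecific binding with 1 µM N/OFQ. IC50 by nonlinear regression, Ki by Cheng–Prusoff; percent inhibition reported at 1 µM.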

In another series the target is Mu-type opioid receptor (Homo sapiens, UniProt P35372). As to the kind of experiment: Displacement of [3H]DAMGO from human recombinant MOP receptor expressed in CHO-K1 cells after 45 mins by scintillation proximity assay. It is filed as cell-based.
Series [2] addresses T1, Nociceptin receptor. In words: Displacement of [3H]N/OFQ from human recombinant ORL1 receptor expressed in HEK293 cells at 1 uM after 45 mins by scintillation proximity assay. It is filed as cell-based. In a few lines:
as §1

For another series, the species on record is Homo sapiens. In words: Selectivity ratio of Ki for human recombinant MOP receptor to Ki for human recombinant ORL1 receptor.
For series [3], the target named is T1, Nociceptin receptor. In words: Antagonist activity at human recombinant ORL1 receptor expressed in HEK293 cells assessed as inhibition of N/OFQ-induced [35S]GTPgammaS binding to alpha-unit of G-protein after 1.5 hrs by scintillation counting. The series is classed as functional, cell-based. In a few lines: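 Membranes from HEK-293 cells expressing hNOP receptor, incubated 1.5 h at 25 °C with 10 nM N/OFQ and compound at six concentrations (0.1 nM–10 µM) in 20 mM HEPES pH 7.4, 100 mM NaCl, 5 mM MgCl2, 1 mM EDTA, 5 µM GDP, 400 pM [35S]GTPγS, WGA-SPA beads. Duplicates; NSB with 10 µM unlabelled GTPγS; basal without ligands.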

Series [4] is described as follows: Half life in human liver microsomes by HPLC/MS/MS analysis. It is filed as ADME, Microsome.

Molecules are shown by their SMILES. Activity calls are given as the source filed them. The calls are words filed in the database; no cut-off is given here.

Mu-type opioid receptor, sequence (P35372 whole entry): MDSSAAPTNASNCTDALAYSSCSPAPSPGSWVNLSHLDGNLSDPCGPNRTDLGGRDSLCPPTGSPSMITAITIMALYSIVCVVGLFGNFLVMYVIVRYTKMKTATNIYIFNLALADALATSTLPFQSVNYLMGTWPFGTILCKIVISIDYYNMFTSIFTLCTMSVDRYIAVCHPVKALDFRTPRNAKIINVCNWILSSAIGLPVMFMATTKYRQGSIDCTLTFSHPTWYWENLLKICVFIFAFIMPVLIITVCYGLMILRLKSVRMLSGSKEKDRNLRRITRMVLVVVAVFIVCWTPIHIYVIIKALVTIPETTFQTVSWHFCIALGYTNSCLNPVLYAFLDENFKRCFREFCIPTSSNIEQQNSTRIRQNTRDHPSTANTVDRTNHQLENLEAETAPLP
T1 sequence (P41146 whole entry): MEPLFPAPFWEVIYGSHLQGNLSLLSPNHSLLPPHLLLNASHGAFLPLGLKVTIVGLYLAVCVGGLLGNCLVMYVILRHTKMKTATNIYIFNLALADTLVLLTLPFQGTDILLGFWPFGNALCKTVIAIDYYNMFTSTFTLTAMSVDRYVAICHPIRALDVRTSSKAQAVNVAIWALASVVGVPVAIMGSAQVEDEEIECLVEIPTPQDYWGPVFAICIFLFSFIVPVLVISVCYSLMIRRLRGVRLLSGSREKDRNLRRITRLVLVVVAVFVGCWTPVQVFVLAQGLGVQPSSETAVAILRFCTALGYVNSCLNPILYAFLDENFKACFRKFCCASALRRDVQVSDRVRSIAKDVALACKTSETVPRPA

`CN(C)C(=O)C1Cc2ccccc2N1C(=O)CCN1CCN(Cc2ccccc2)CC1` (racemic): the inhibition constant (Ki) at Nociceptin receptor [1] was more than 250 nM; at Mu-type opioid receptor, more than 450 nM. Moreover, the inhibition on Nociceptin receptor [2] worked out at 11%.
Take `CN(C)C(=O)C1Cc2ccccc2N1C(=O)CCN1CCC(C2CCCCC2)CC1` (racemic): on Nociceptin receptor [1], the Ki stood at 286 nM.
With `CCCC(C)N1CCN(CCC(=O)N2c3ccccc3CC2C(=O)N(C)C)CC1` (racemic), the figures for the Ki on Nociceptin receptor [1] and at Mu-type opioid receptor were more than 250 nM and more than 450 nM, respectively. Also, at Nociceptin receptor [2], the inhibition was 40%.
On to `Cc1cccc(N2CCN(CCC(=O)N3c4ccccc4CC3C(=O)N(C)C)CC2)c1` (racemic), for which the Ki on Nociceptin receptor [1] is more than 250 nM. For the same compound, the inhibition at Nociceptin receptor [2] was 13%.
Take `CN(C)C(=O)[C@@H]1Cc2ccccc2N1C(=O)CCN1CCC(c2ccccc2)CC1`: the inhibition constant Ki was found to be 13.6 nM at Nociceptin receptor [1] and 80.7 nM at Mu-type opioid receptor. For the same compound, the Ratio Ki in the series listed under Homo sapiens was 5.9. In addition, the concentration for half-maximal inhibition (IC50) on Nociceptin receptor [3] came to 138 nM. In addition, the half-life in series [4] came to 55 min.
As for `CN(C)C(=O)C1Cc2ccccc2N1C(=O)CCN1CC[C@@H]2c3ccccc3CC[C@@H]2C1` (mixture of isomers), the inhibitory constant (Ki) at Nociceptin receptor [1] is more than 250 nM. Moreover, on Nociceptin receptor [2], the inhibition was 33%.
As to `Cc1ccccc1N1CCN(CCC(=O)N2c3ccccc3CC2C(=O)N(C)C)CC1` (racemic), the Ki worked out at 11.6 nM on Nociceptin receptor [1] and 318 nM at Mu-type opioid receptor. Further, the Ratio Ki in the series filed under Homo sapiens is 27.
As for `CCC(CC)N1CCN(CCC(=O)N2c3ccccc3CC2C(=O)N(C)C)CC1` (racemic), the results for the Ki at Nociceptin receptor [1] and at Mu-type opioid receptor were 101 nM and more than 450 nM, respectively.
As for `CN(C)C(=O)C1Cc2ccccc2N1C(=O)CCN1CCC(c2ccccc2C(F)(F)F)CC1` (racemic), at Nociceptin receptor [1], the inhibitory constant (Ki) was 31.5 nM.
Consider `CN(C)C(=O)C1Cc2ccccc2N1C(=O)CCN1CCCC(c2ccccc2)CC1` (racemic), for which the inhibition constant Ki at Nociceptin receptor [1] was more than 250 nM. Besides, the inhibition at Nociceptin receptor [2] worked out at 15%.
In the case of `CCOc1ccccc1N1CCN(CCC(=O)N2c3ccccc3CC2C(=O)N(C)C)CC1` (racemic), the inhibition constant (Ki) was 128 nM on Nociceptin receptor [1] and 29.8 nM on Mu-type opioid receptor. The Ratio Ki in the series listed under Homo sapiens was determined as 0.23.
In the case of `CN(C)C(=O)C1Cc2ccccc2N1C(=O)CCN1CCN(c2ccccc2)CC1` (racemic), the Ki on Nociceptin receptor [1] is more than 250 nM; at Mu-type opioid receptor it was 397 nM. Further, the 50% inhibitory concentration (IC50) on Nociceptin receptor [3] was 48000 nM. Also, at Nociceptin receptor [2], the inhibition came to 43%.
`CN(C)C(=O)C1Cc2ccccc2N1C(=O)CCN1CCN(C2CCCCCC2)CC1` (racemic): the inhibition constant (Ki) at Nociceptin receptor [1] is more than 250 nM. The inhibition at Nociceptin receptor [2] worked out at 12%.
As to `CN(C)C(=O)C1Cc2ccccc2N1C(=O)CCN1CCC(N2CCCCC2)CC1` (racemic), the values for the Ki on Nociceptin receptor [1] and on Mu-type opioid receptor were more than 250 nM and more than 450 nM, respectively. In addition, on Nociceptin receptor [2], the inhibition entry is “inactive”.
On the same counts, the results for `CC(c1ccccc1)N1CCN(CCC(=O)N2c3ccccc3CC2C(=O)N(C)C)CC1` (racemic) are more than 250 nM, more than 450 nM and 21%.
Consider `CN(C)C(=O)C1Cc2ccccc2N1C(=O)CCN1Cc2ccccc2C1` (racemic), for which the Ki at Nociceptin receptor [1] was more than 250 nM. The inhibition on Nociceptin receptor [2] is 16%.
On the same counts, the results for `CN(C)C(=O)C1Cc2ccccc2N1C(=O)CCN1Cc2cccc3cccc(c23)C1` (racemic) are more than 250 nM and 15%.
As for `CN(C)C(=O)C1Cc2ccccc2N1C(=O)CCN1CCC(c2ccccc2)CC1` (racemic), the results for the Ki on Nociceptin receptor [1] and on Mu-type opioid receptor were 26.2 nM and 502 nM, respectively. The Ratio Ki in the series filed under Homo sapiens stood at 19. For the same compound, the IC50 on Nociceptin receptor [3] was found to be 2300 nM.
Turning to `Cc1cccc(C)c1C1CCN(CCC(=O)N2c3ccccc3C[C@H]2C(=O)N(C)C)CC1`, the figures for the Ki at Nociceptin receptor [1] and on Mu-type opioid receptor were 0.96 nM and 82.1 nM, respectively. Further, the Ratio Ki in the series listed under Homo sapiens is 86. Also, at Nociceptin receptor [3], the IC50 was determined as 12 nM. Moreover, in series [4], the half-life was determined as 19 min.
Consider `CN(C)C(=O)[C@@H]1Cc2ccccc2N1C(=O)CCN1CC2CCC(C1)C2c1ccccc1` (stereo not given in full), for which the figures for the inhibition constant Ki on Nociceptin receptor [1] and at Mu-type opioid receptor were more than 250 nM and 28.4 nM, respectively. Moreover, the half-life in series [4] came out at 10 min. Also, the inhibition on Nociceptin receptor [2] came to 23%.
Regarding `Cc1ccccc1C1CCN(CCC(=O)N2c3ccccc3C[C@H]2C(=O)N(C)C)CC1`, the Ki is 3.03 nM on Nociceptin receptor [1] and 67.2 nM on Mu-type opioid receptor. Further, the Ratio Ki in the series filed under Homo sapiens is 22. Also, the IC50 on Nociceptin receptor [3] stood at 44 nM. Besides, the half-life in series [4] is 24 min.
With `CN(C)C(=O)C1Cc2ccccc2N1C(=O)CCN1CCN(C2CCCCCCC2)CC1` (racemic), at Nociceptin receptor [1], the inhibitory constant (Ki) is more than 250 nM. Moreover, the inhibition at Nociceptin receptor [2] stood at 12%.
On the same counts, the results for `CN(C)C(=O)C1Cc2ccccc2N1C(=O)CCN1CCC(c2ccccn2)CC1` (racemic) are more than 250 nM and “inactive”.
As for `Cc1ccc(N2CCN(CCC(=O)N3c4ccccc4CC3C(=O)N(C)C)CC2)c(C)c1` (racemic), the Ki at Nociceptin receptor [1] was more than 250 nM. Also, the inhibition on Nociceptin receptor [2] worked out at 25%.
As for `CN(C)C(=O)C1Cc2ccccc2N1C(=O)CCN1CCC(c2ccccc2F)CC1` (racemic), the inhibition constant (Ki) on Nociceptin receptor [1] was 26.5 nM.
As to `CN(C)C(=O)C1Cc2ccccc2N1C(=O)CCN1CCN(C2CCCC2)CC1` (racemic), the Ki at Nociceptin receptor [1] is more than 250 nM. Besides, the inhibition on Nociceptin receptor [2] was determined as 3%.
In the case of `CN(C)C(=O)C1Cc2ccccc2N1C(=O)CCN1CCN(c2cnccn2)CC1` (racemic), the Ki at Nociceptin receptor [1] was more than 250 nM; on Mu-type opioid receptor it was 235 nM. Further, the inhibition at Nociceptin receptor [2] came out at 37%.
For `CN(C)C(=O)C1Cc2ccccc2N1C(=O)CCN1CCN(C2CCCCC2)CC1` (racemic) the same measures were more than 250 nM, more than 450 nM and 11%.
Turning to `CN(C)C(=O)[C@@H]1Cc2ccccc2N1C(=O)CCN1CCC(c2ccc(F)cc2)CC1`, the results for the Ki on Nociceptin receptor [1] and on Mu-type opioid receptor were 9.84 nM and 238 nM, respectively. Further, the IC50 on Nociceptin receptor [3] is 107 nM. The compound further returned a half-life in series [4] of 82 min.
In the case of `Cc1ccccc1C1CCN(CCC(=O)N2c3ccccc3CC2C(=O)N(C)C)CC1` (racemic), the Ki on Nociceptin receptor [1] was 5.55 nM; on Mu-type opioid receptor, 138 nM. For the same compound, in the series filed under Homo sapiens, the Ratio Ki turned out to be 25. For the same compound, the IC50 on Nociceptin receptor [3] was 116 nM.
In the case of `Cc1cc(F)ccc1C1CCN(CCC(=O)N2c3ccccc3C[C@H]2C(=O)N(C)C)CC1`, the values for the inhibition constant (Ki) on Nociceptin receptor [1] and on Mu-type opioid receptor were 3.79 nM and 139 nM, respectively. For the same compound, the half-maximal inhibitory concentration (IC50) on Nociceptin receptor [3] amounted to 42 nM. Further, in series [4], the half-life was 43 min.
For `CN(C)C(=O)C1Cc2ccccc2N1C(=O)CCN1CCc2ccccc2C1` (racemic), the Ki at Nociceptin receptor [1] is more than 250 nM. Further, the inhibition on Nociceptin receptor [2] turned out to be 11%.

Values taken from ChEMBL document CHEMBL2062521, “Discovery of 1-(β-amino substituted-β-alanyl)-N,N-dimethylindoline-2-carboxamides as novel nonpeptide antagonists of nociceptin/orphanin FQ receptor: efficient design, synthesis, and structure-activity relationship studies” (Eur J Med Chem, 2012).
